# Source: PubChem BioAssay (several laboratories)
# CTSL1 counter: Fasciola hepatica cathepsin L1 inhibitors, primary screen, counter-screen for PFM18AAP inhibitor project, biochemical, QFRET, fluorogenic peptide substrate; 300,000 compounds, 0.49% hits; recombinant F. hepatica cathepsin L1, Z-Leu-Arg-MCA fluorescence; inhibition, % at 5.96 µM;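 active = inhibition above the mean of all tested compounds plus 3 SD, set per screening campaign, cut at about 17% in these data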;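 also: 0% = plate median of test compound wells and 100% = 1 µM Z-Phe-Ala-diazomethylketone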
# UCH37 DUB inh: inhibitors of human UCH37 deubiquitinase, primary screen, biochemical, Ub-AMC cleavage, fluorescence; Ubiquitin carboxyl-terminal hydrolase isozyme L5 (Homo sapiens), Q9Y5K5; purified proteasome/UCH37; inhibition, % (concentration not given with the values); 330,000 compounds, 0.33% hits; AID 588478, 2011;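 active = mean inhibition over replicate wells above about 20%, limit read from the data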;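 also: 0% = compound-free wells with enzyme and 100% = wells lacking proteasome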
#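 Material: Human UCH37 enzyme supplied as purified proteasome complex | Schedule: 30 min compound-proteasome preincubation then 25 min substrate reaction, room temperature | Detection: AMC fluorescence from Ub-AMC cleavage, excitation 355 nm, emission 460 nm | Benchmarks: Wells without proteasome as full block, compound-free enzyme plus substrate as uninhibited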
# PP1 counter: PP1-alpha phosphatase inhibitors, primary screen, counter-screen for PP5 inhibitor project, biochemical, fluorescence, OMFP substrate, single point; inhibition, % at 6.7 µM; 320,000 compounds, 0.9% hits; purified PP1alpha; AID 2235, 2010; Serine/threonine-protein phosphatase PP1-alpha catalytic subunit (Homo sapiens), P62136;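 active = inhibition above the mean inhibition of all tested compounds plus 3 SD, computed separately for each screening campaign, cut at about 15% in these data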
# PREPL inhibitor: PREPL enzyme inhibitors, primary screen, biochemical, fluorescence polarization; inhibition, % at 5.96 µM; 320,000 compounds, 0.68% hits; recombinant PREPL, fluorescence polarization activity-based probe; Prolyl endopeptidase-like (Homo sapiens), Q4J6C6; in the data active = inhibition above about 43%;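 also: 0% = enzyme with DMSO and 100% = wells lacking enzyme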
# Target sequence (Q4J6C6 whole entry, looked up): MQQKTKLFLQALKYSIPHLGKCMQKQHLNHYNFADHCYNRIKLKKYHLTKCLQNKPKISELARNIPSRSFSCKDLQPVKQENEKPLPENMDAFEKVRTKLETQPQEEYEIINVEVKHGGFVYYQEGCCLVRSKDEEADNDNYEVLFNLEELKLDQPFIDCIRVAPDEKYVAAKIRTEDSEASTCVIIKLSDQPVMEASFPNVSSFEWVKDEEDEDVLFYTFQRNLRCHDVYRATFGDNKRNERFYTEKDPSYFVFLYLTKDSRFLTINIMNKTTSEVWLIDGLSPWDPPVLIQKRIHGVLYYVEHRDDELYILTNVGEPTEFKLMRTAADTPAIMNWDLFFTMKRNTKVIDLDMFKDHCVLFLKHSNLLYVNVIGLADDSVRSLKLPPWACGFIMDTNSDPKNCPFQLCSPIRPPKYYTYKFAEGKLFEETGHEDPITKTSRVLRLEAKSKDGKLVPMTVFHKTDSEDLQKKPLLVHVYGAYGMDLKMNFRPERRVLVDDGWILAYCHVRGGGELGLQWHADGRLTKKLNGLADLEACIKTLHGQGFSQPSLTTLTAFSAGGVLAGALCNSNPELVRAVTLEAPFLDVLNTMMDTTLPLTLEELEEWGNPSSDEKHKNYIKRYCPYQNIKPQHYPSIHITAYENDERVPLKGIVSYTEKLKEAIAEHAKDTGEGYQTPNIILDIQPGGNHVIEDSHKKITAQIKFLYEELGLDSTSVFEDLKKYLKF
# PP5 primary: PP5 phosphatase inhibitors, primary screen, biochemical, fluorescence; 320,000 compounds, 0.18% hits; inhibition, % at 6.7 µM; purified PP5c, OMFP substrate fluorescence; Serine/threonine-protein phosphatase 5 (Homo sapiens), P53041;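 active = inhibition above the campaign's mean inhibition across all tested compounds plus 3 SD, cut at about 9.5% in these data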;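 also: 0% = DMSO only and 100% = 100 µM cantharidin control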
# UBC13 inh: UBC13 polyubiquitin chain formation inhibitors, primary screen, biochemical, TR-FRET, uHTS; Ubiquitin-conjugating enzyme E2 N (Homo sapiens), P61088; inhibition, % at 20 µM; 330,000 compounds, 0.47% hits; AID 485273, 2010; in the data active = inhibition above about 45%, passing the limit was not always enough; inconclusive = no clear call, values can overlap the other calls
# Casp3 counter: CASP3 inhibitor validation, counterassay for project on UBE2N polyubiquitination blockers, biochemical, one dose; shares compounds with UBC13 inh; Recombinant caspase-3, Caspase-Glo 3/7 luminescence, 60 min; inhibition, % at 20 µM; 1,400 compounds, 4% hits; AID 488856, 2010;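 active = mean inhibition across replicates above about 26%, limit read from the data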;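 also: plate controls were DMSO with caspase-3 for no effect and DMSO wells lacking enzyme for full effect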
# UBC13 conf: UBC13 polyubiquitination inhibitors, single-point retest, confirmation, biochemical, TR-FRET, single concentration | inhibition, % at 10 µM | 1,400 compounds, 68% hits | AID 488859, 2010 | shares compounds with UBC13 inh; in the data active = inhibition above about 45%; inconclusive = no clear call, values can overlap the other calls
# Numbers without * were called inactive; ? = inconclusive; / = no result given. A selection: hits, their analogues and other compounds. The true share with any hit is near 2.3%.
SMILES,CTSL1 counter,UCH37 DUB inh,PP1 counter,PREPL inhibitor,PP5 primary,UBC13 inh,Casp3 counter,UBC13 conf
CCC(=O)N1CCN(c2ccc(NC(=S)NC(=O)COc3ccccc3)cc2)CC1,-2.3,1.4,3.0,22.9,1.7,1.2,/,/
COc1ccc(C[C@H]2CN3C(=NC[C@@H]3C(C)C)N2CCNC(=O)c2ccc(C)c(Br)c2)cc1,-2.4,-1.7,2.8,27.3,4.7,60.5*,-4.5,34.2
CCCC[C@@H](CNC)NC[C@H](NCCCCC1CCCCC1)C(C)C,1.6,0.7,5.1,27.0,1.3,66.2*,-3.0,45.3*
COC(=O)c1c(-c2ccc(SC)cc2)sc2ccc(OC)cc12,/,-2.8,/,19.1,/,50.4*,-1.2,?
CC(=NNS(=O)(=O)c1cc(C)ccc1C)c1c[nH]c2ccccc12,/,6.8,/,/,/,/,/,/
COc1ccc(OCC(=O)NNC(=S)NC(=O)c2ccc([N+](=O)[O-])cc2)cc1,0.1,1.0,13.8,-2.0,-1.6,60.1*,-1.0,30.9
COc1cccc(C=c2sc(=CC(=O)c3ccc(C)cc3)[nH]c2=O)c1OC,/,1.5,/,/,/,/,/,/
CCC(C)Sc1ccc(-c2nc3ccccn3c2NCc2ccccc2)cc1OC (stereo not drawn),/,-249.4,/,16.5,/,22.3,/,/
CCOC(=O)N1CCN(C(=O)c2cccn3c(=O)c4cc(Br)ccc4nc23)CC1,-0.5,0.3,-5.0,-6.2,0.4,3.6,/,/
CN(C)CCCN(C(=O)c1ccc(S(=O)(=O)N2CCCC2)cc1)c1nc2ccc(Br)cc2s1,-4.3,9.8,-0.3,7.9,0.3,70.5*,-5.5,97.4*
CC(C)C[C@H](NC(=O)N1CCN(c2ccccc2)CC1)C(=O)O,0.1,7.2,-3.4,11.1,-0.3,-4.2,/,/
COc1cccc(CNCCc2c[nH]c3ccccc23)c1OCc1ccccc1,4.1,2.0,2.2,-36.2,1.9,38.7,/,/
CC(=NO)C(=NO)c1ccc(C)o1,/,-0.8,/,/,/,/,/,/
CCN(CC)c1ccc(C(=O)NN=C(C)c2ccc(O)cc2)cc1,/,9.6,/,/,/,/,/,/
CCNC(=S)N=Nc1c(O)[nH]c2ccc([N+](=O)[O-])cc12,5.8,4.9,-0.7,15.3,0.4,45.3*,0.8,60.5*
CC(C)COc1ccc(-c2nnc(-c3ccco3)o2)cc1,4.0,-16.5,3.0,-16.3,1.9,-4.6,/,/
CC(C)(C)c1ccc(C=NNC(=O)C[n+]2ccccc2)cc1,/,2.4,/,/,/,/,/,/
O=C(COC(=O)c1cc(Br)ccc1O)Nc1cccnc1Cl,-4.5,-3.5,-8.6,-8.7,0.5,47.4*,0.5,?
N#C/C(=C\c1cccs1)c1nc2ccccc2[nH]1,2.4,-15.2,2.3,37.5,0.0,/,/,/
CCNC(=S)N=Nc1c(O)[nH]c2ccc(C(C)C)cc12,1.6,-0.5,2.3,7.3,0.6,90.2*,0.7,88.1*
COc1ccc(C(=O)Cn2nc(CNc3ccc(Br)cc3)[n+]3c2CCCCC3)cc1,-2.3,4.8,10.9,28.8,1.6,12.5,/,/
CCC(=O)Nc1ccc(N2CCN(C(=O)c3ccccc3C)CC2)cc1,-3.3,-2.2,-3.6,9.6,1.8,11.1,/,/
Cn1cc(C=NNC(=O)c2ccc(C#N)cc2F)c2ccccc21,/,7.2,/,/,/,/,/,/
CC(=NNC(=O)CC1C(=O)NN=C1C)c1cccs1 (stereo not drawn),/,5.8,/,/,/,/,/,/
CCN1CCN(Cc2ccc(NC(=O)c3ccc(C)c(/C=C/c4cnc(Nc5cc(N6CCNCC6)nc(C)n5)cn4)c3)cc2C(F)(F)F)CC1,1.5,-99.0,12.4,28.1,2.7,122.9*,-0.6,116.4*
SMILES,CTSL1 counter,UCH37 DUB inh,PP1 counter,PREPL inhibitor,PP5 primary,UBC13 inh,Casp3 counter,UBC13 conf
Cc1ccccc1OCC(O)CN1CCN(CCN2C(=O)c3cccc4cccc(c34)C2=O)CC1 (stereo not drawn),1.5,4.0,-2.0,-17.1,6.2,50.4*,-0.3,76.2*
CCC[C@H](CN[C@@H](CNC)[C@H](C)CC)NCCc1cc(C(F)(F)F)cc(C(F)(F)F)c1,-0.1,4.0,5.8,42.4,1.7,85.5*,5.1,73.1*
CC1CC(C)CN(CCCNC(=O)C2CCN(c3ncnc4c3sc3cccc(F)c34)CC2)C1 (stereo not drawn),2.4,-2.9,-2.8,31.0,-1.3,48.1*,-1.6,53.9*
Cc1ccc2nc(Cl)c(C=NNC(=O)[C@H]3C[C@@H]3c3ccccc3)cc2c1,/,-1.9,/,/,/,/,/,/
C=CCCCCCCCCC(=O)N1CCN(c2cc3c(cc2F)c(=O)c(C(=O)O)cn3CC)CC1,-1.4,-91.7,9.8,14.2,-0.7,47.0*,-1.6,15.6
OCCN1CCN(CC/C=C2/c3ccccc3Sc3ccc(C(F)(F)F)cc32)CC1,2.7,3.8,6.0,2.9,3.3,66.2*,-0.6,70.9*
CCC[C@@H](CN[C@@H](CNC)[C@H](C)CC)NCC1CCC(C(C)(C)C)CC1 (stereo partly drawn),-2.6,3.7,3.3,27.6,1.2,63.4*,-2.7,60.6*
Oc1ccc(C[C@@H]2CNCCN2CCCCC2CCCCC2)cc1,-5.1,-1.5,4.6,-11.8,1.9,59.4*,-4.5,47.8*
COc1ccccc1CNC(=O)c1ccc2c(=O)n(CCCN3CCCC3=O)c(=S)[nH]c2c1,-1.5,5.2,-4.3,-11.2,0.9,45.5*,2.9,43.2
CCOc1ccc(C(C)=NNC(=O)Cn2nc([N+](=O)[O-])cc2C)cc1,/,1.1,/,/,/,/,/,/
CN(C)S(=O)(=O)c1cccc(-c2csc(NN=Cc3ccco3)n2)c1,/,3.4,/,/,/,/,/,/
CC1CCN(c2c(NCc3ccc(C(=O)N4CCN(C5CCCCC5)CC4)cc3)c(=O)c2=O)CC1,2.9,5.9,-0.2,12.7,2.1,68.6*,-1.3,57.9*
COC(=O)C=c1sc2n(c1=O)CCN=2,/,-2.7,/,/,/,/,/,/
CC(/C=N/NC(=O)c1sc(N)nc1C)=C\c1ccccc1,3.9,/,0.0,16.4,2.1,85.2*,42.7*,96.1*
CC(=O)c1ccc(OCC(O)CN2CCN(CCN3C(=O)c4cccc5cccc(c45)C3=O)CC2)cc1 (stereo not drawn),0.3,/,-3.3,2.6,0.1,96.1*,-2.4,103.4*
CCc1ccc(S(=O)(=O)NN=Cc2cn(CC(N)=O)c3ccccc23)cc1,/,3.6,/,/,/,/,/,/
